Data on 16 compounds can be found in ChEMBL document CHEMBL3875199, “Photodynamic effect of meso-(aryl)porphyrins and meso-(1-methyl-4-pyridinium)porphyrins on HaCaT keratinocytes” (Bioorg Med Chem Lett, 2017).

Data set [1] in a line: Phototoxicity against human HaCaT cells assessed as cell viability at 1 uM after irradiation with light at 180 J/cm'2 for 30 mins by MTT assay. Format: functional. As to conditions: light or radiation study, 0.5 h, read-out: Activity. The method, boiled down: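 HaCaT screen at 1 µM porphyrin. Light 100 mW/cm² for 30 min (fluence 180 J/cm²). Viability by MTT, given as percent.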
In general terms: Tetrazolium assays rely on reduction of a dye to a coloured formazan, in cell work by metabolically active cells.

The nature of data set [2]: Induction of singlet oxygen production assessed as amount of DPiBF remaining after irradiation with light at 9 mW/cm'2 for 30 mins by DPiBF photooxidation based spectrophotometric analysis (reference value: 80%). Format: physicochemical. As to conditions: 0.5 h. The method, boiled down: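 Singlet oxygen measured by DPiBF photooxidation in DMF. Light at 9 mW/cm² for 30 min. DPiBF absorbance at 415 nm reported as percent of the starting value.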

Data set [3] can be described thus: Phototoxicity against human HaCaT cells assessed as reduction in cell viability after irradiation with white light at 120 J/cm'2 for 20 mins by MTT assay. Format: functional, cell-based. As to conditions: light or radiation study. The method, boiled down: (§1)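 HaCaT PDT at 0.01, 0.03, 0.1, 0.3 and 1 µM porphyrin (untreated control as 0). Light 100 mW/cm² for 20 min (fluence 120 J/cm²). Viability by MTT. IC50 estimated from the roughly linear concentration–viability relationship.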

The nature of data set [4]: Photostability of compound in aqueous media assessed as amount of soret band remaining after irradiation with white light at 100 mW/cm'2 for 30 mins by UV-spectrophotometric analysis. Format: physicochemical. The note with it: read-out: Stability. The method, boiled down: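 Porphyrin in aqueous medium under white light, 100 mW/cm², sampled at intervals up to 30 min. Soret band absorbance tracked and given as percent remaining of the original.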

A short description of data set [5]: Phototoxicity against human HaCaT cells assessed as cell viability at 0.01 uM after irradiation with white light at 120 J/cm'2 for 20 mins by MTT assay. Format: functional. The note with it: light or radiation study, read-out: Activity. The method, boiled down: as §1
Data set [6] is described as follows: Dark toxicity against human HaCaT cells assessed as reduction in cell viability at >0.1 uM after 24 hrs by MTT assay. Format: cell-based. The method, boiled down:
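HaCaT keratinocytes held with porphyrin in the dark for 24 h, no light exposure, over 0.01–1 µM (untreated control as 0). Viability read by MTT.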

Regarding `Clc1ccc(-c2c3nc(c(-c4ccc(Cl)cc4)c4ccc([nH]4)c(-c4ccc(Cl)cc4)c4nc(c(-c5ccc(Cl)cc5)c5ccc2[nH]5)C=C4)C=C3)cc1`, the viability at 1 µM in data set [1] turned out to be 100%.

For the compound `C[n+]1ccc(-c2c3nc(c(-c4cc[n+](C)cc4)c4ccc([nH]4)c(-c4cc[n+](C)cc4)c4nc(c(-c5cc[n+](C)cc5)c5ccc2[nH]5)C=C4)C=C3)cc1.[I-].[I-].[I-].[I-]`, in data set [1], the viability at 1 µM was 26.6%. The Activity in data set [2] is 22%. Moreover, the IC50 (commonly the concentration at which inhibition is half-maximal) in data set [3] came out at 59 nM. The remaining at 0.5 h in data set [4] amounted to 98%.

Turning to `Nc1ccc(-c2c3nc(c(-c4ccccc4)c4ccc([nH]4)c(-c4ccccc4)c4nc(c(-c5ccccc5)c5ccc2[nH]5)C=C4)C=C3)cc1`, in data set [1], the viability at 1 µM was 100%. Moreover, in data set [2], the Activity was 59%. The remaining at 0.5 h in data set [4] turned out to be 96%.

Turning to `Cc1ccc(-c2c3nc(c(-c4ccc(C)cc4)c4ccc([nH]4)c(-c4ccc(C)cc4)c4nc(c(-c5ccc(C)cc5)c5ccc2[nH]5)C=C4)C=C3)cc1`, the viability at 1 µM in data set [1] is 100%.

Consider `CC(=O)Oc1ccc(-c2c3nc(c(-c4ccc(OC(C)=O)cc4)c4ccc([nH]4)c(-c4ccc(OC(C)=O)cc4)c4nc(c(-c5ccc(OC(C)=O)cc5)c5ccc2[nH]5)C=C4)C=C3)cc1`, for which the viability at 1 µM in data set [1] worked out at 100%. Moreover, the Activity in data set [2] is 29%. Also, in data set [4], the remaining at 0.5 h stood at 83%.

In the case of `C[n+]1ccc(-c2c3nc(c(-c4ccccc4)c4ccc([nH]4)c(-c4ccccc4)c4nc(c(-c5cc[n+](C)cc5)c5ccc2[nH]5)C=C4)C=C3)cc1.[I-].[I-]`, in data set [1], the viability at 1 µM was determined as 23.2%. Moreover, the viability at 0.01 µM in data set [5] was 69%. The Activity entry in data set [6] is given as “Toxic”; in data set [2], 20%. Besides, the IC50 in data set [3] was determined as 52.3 nM. Besides, the remaining at 0.5 h in data set [4] came out at 92%.

For the compound `COc1ccc(-c2c3nc(c(-c4ccc(OC)cc4)c4ccc([nH]4)c(-c4ccc(OC)cc4)c4nc(c(-c5ccc(OC)cc5)c5ccc2[nH]5)C=C4)C=C3)cc1`, the viability at 1 µM in data set [1] worked out at 100%. The Activity in data set [2] is 28%. Moreover, the remaining at 0.5 h in data set [4] is 97%.

Turning to `O=[N+]([O-])c1ccc(-c2c3nc(c(-c4ccccc4)c4ccc([nH]4)c(-c4ccc([N+](=O)[O-])cc4)c4nc(c(-c5ccccc5)c5ccc2[nH]5)C=C4)C=C3)cc1`, the viability at 1 µM in data set [1] was determined as 95.2%. Further, the Activity in data set [2] is reported as 28%. Besides, in data set [4], the remaining at 0.5 h was determined as 97%.

Consider `C1=Cc2nc1c(-c1ccc3ccccc3c1)c1ccc([nH]1)c(-c1ccc3ccccc3c1)c1nc(c(-c3ccc4ccccc4c3)c3ccc([nH]3)c2-c2ccc3ccccc3c2)C=C1`, for which the viability at 1 µM in data set [1] was found to be 100%. For the same compound, the Activity in data set [2] was 25%.

Regarding `C[n+]1ccc(-c2c3nc(c(-c4cc[n+](C)cc4)c4ccc([nH]4)c(-c4cc[n+](C)cc4)c4nc(c(-c5ccccc5)c5ccc2[nH]5)C=C4)C=C3)cc1.[I-].[I-].[I-]`, the viability at 1 µM in data set [1] is 23.9%. In addition, the Activity in data set [2] is reported as 12%. Further, the IC50 in data set [3] came out at 67 nM. In addition, in data set [4], the remaining at 0.5 h was determined as 97%.

As for `C[n+]1ccc(-c2c3nc(c(-c4ccccc4)c4ccc([nH]4)c(-c4ccccc4)c4nc(c(-c5ccccc5)c5ccc2[nH]5)C=C4)C=C3)cc1.[I-]`, the viability at 1 µM in data set [1] stood at 29.4%. Further, in data set [2], the Activity turned out to be 13%. Besides, the IC50 in data set [3] amounted to 602 nM.

For `O=[N+]([O-])c1ccc(-c2c3nc(c(-c4ccccc4)c4ccc([nH]4)c(-c4ccccc4)c4nc(c(-c5ccccc5)c5ccc2[nH]5)C=C4)C=C3)cc1`, the viability at 1 µM in data set [1] is 92.8%. Moreover, in data set [2], the Activity is recorded as 33%. Besides, the remaining at 0.5 h in data set [4] was determined as 96%.

For the compound `C[n+]1ccc(Sc2c(F)c(F)c(-c3c4nc(c(-c5c(F)c(F)c(Sc6cc[n+](C)cc6)c(F)c5F)c5ccc([nH]5)c(-c5c(F)c(F)c(Sc6cc[n+](C)cc6)c(F)c5F)c5nc(c(-c6c(F)c(F)c(Sc7cc[n+](C)cc7)c(F)c6F)c6ccc3[nH]6)C=C5)C=C4)c(F)c2F)cc1.[I-].[I-].[I-].[I-]`, in data set [1], the viability at 1 µM was 20.3%. Further, the Activity in data set [2] is 25%. For the same compound, in data set [3], the IC50 came to 240 nM. The remaining at 0.5 h in data set [4] is 89%.

For `C[n+]1ccc(-c2c3nc(c(-c4ccccc4)c4nc(c(-c5cc[n+](C)cc5)c5ccc([nH]5)c(-c5ccccc5)c5ccc2[nH]5)C=C4)C=C3)cc1.[I-].[I-]`, in data set [1], the viability at 1 µM worked out at 19.5%. The Activity in data set [2] is on record as 18%. Also, the IC50 in data set [3] is 136 nM. For the same compound, the remaining at 0.5 h in data set [4] came out at 91%.

Consider `C1=Cc2nc1c(-c1ccccc1)c1ccc([nH]1)c(-c1ccccc1)c1nc(c(-c3ccccc3)c3ccc([nH]3)c2-c2ccccc2)C=C1`, for which the viability at 1 µM in data set [1] was found to be 100%.

`O=S(=O)([O-])c1ccc(-c2c3nc(c(-c4ccc(S(=O)(=O)[O-])cc4)c4ccc([nH]4)c(-c4ccc(S(=O)(=O)[O-])cc4)c4nc(c(-c5ccc(S(=O)(=O)[O-])cc5)c5ccc2[nH]5)C=C4)C=C3)cc1.[Na+].[Na+].[Na+].[Na+]`: the viability at 1 µM in data set [1] was 76.1%. For the same compound, the Activity in data set [2] is recorded as 24%. Further, in data set [4], the remaining at 0.5 h came to 91%.
